Data from ChEMBL document CHEMBL3120102, “Structure-based design, synthesis and biological evaluation of novel anthra[1,2-d]imidazole-6,11-dione homologues as potential antitumor agents” (2013).

Legend:
[1] = molecular target: Telomerase reverse transcriptase (Homo sapiens) (UniProt O14746); assay: Inhibition of human tert transcriptional activity assessed as SEAP activity at 1 uM after 24 hrs by SEAP reporter assay; design: scale not given: the % may be the effect or the level left
Method in brief: (§1)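 Reporter assay for hTERT transcriptional activity using secreted alkaline phosphatase. About 2 × 10³ cells per well were grown for 24 h at 37 °C, then given fresh medium. Buffer was added to the medium: 2 M diethanolamine, 1 mM MgCl2 and 20 mM L-homoarginine. p-Nitrophenyl phosphate was added to 12 mM final. The rate of absorbance increase was read at 405 nm.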

OVCAR-8 = assay: Cytotoxicity against human OVCAR8 cells assessed as cell growth at 10 uM after 48 hrs by SRB assay; type: functional; conditions: OVCAR-8, 48 h, read-out: Activity
Method in brief: (§2)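 First stage of the NCI 60 human tumour cell line screen: a single dose is tested against every line. Cell growth is read as cellular protein by sulforhodamine B colorimetry after 48 h of drug exposure, with reference to a time-zero control and to untreated plates.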

[2] = Cytotoxicity against human OVCAR4 cells assessed as cell growth at 10 uM after 48 hrs by SRB assay; type: functional; conditions: OVCAR-4, 48 h, read-out: Activity; method in brief: as §2
[3] = Cytotoxicity against human H1299 cells assessed as cell viability at 100 uM after 48 hrs by MTT assay; type: functional; conditions: NCI-H1299, 48 h, read-out: Activity
Method in brief: (§3)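 About 2×10³ H1299 cells per well were grown for 24 h at 37 °C in 5% CO2. Compound was dissolved in DMSO immediately before use, diluted in complete medium and left on cells for 48 h. MTT was then added for 4 h at 37 °C, followed by SDS/DMF lysis buffer for 16 h at 37 °C. Absorbance was read at 550 nm.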

TK-10 = assay: Cytotoxicity against human TK10 cells assessed as cell growth at 10 uM after 48 hrs by SRB assay; type: functional; conditions: TK-10, 48 h, read-out: Activity
Method in brief: (§4)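 First stage of the NCI 60 human tumour cell line screen, with each compound tested at a single dose of 10. Cellular protein measured by sulforhodamine B colorimetry after 48 h drug exposure. Growth is calculated against a time-zero cell control and against plates not exposed to drug.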

NCI-H23 = assay: Cytotoxicity against human NCI-H23 cells assessed as cell growth at 10 uM after 48 hrs by SRB assay; type: functional; conditions: NCI-H23, 48 h, read-out: Activity; method in brief: as §2
[4] = Cytotoxicity against human NCI-ADR-RES cells assessed as cell growth at 10 uM after 48 hrs by SRB assay; type: functional; conditions: read-out: Activity; method in brief: as §2
UACC-62 = assay: Cytotoxicity against human UACC62 cells assessed as cell growth at 10 uM after 48 hrs by SRB assay; type: functional; conditions: UACC-62, 48 h, read-out: Activity; method in brief: as §4
CCRF-CEM [5] = assay: Cytotoxicity against human CCRF-CEM cells assessed as growth inhibition after 48 hrs by SRB assay; type: functional
Method in brief: (§5)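 NCI 60-cell-line five-dose screen at […]. Drug exposure was 48 h, followed by sulforhodamine B protein staining. GI50, TGI and LC50 were calculated against a time-zero control and untreated plates, with dose–response curves plotted from log10 concentration.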

[6] = molecular target: Telomerase reverse transcriptase (Homo sapiens) (UniProt O14746); assay: Inhibition of human tert transcriptional activity assessed as SEAP activity at 100 uM after 24 hrs by SEAP reporter assay; design: scale not given: the % may be the effect or the level left; method in brief: as §1
IGROV-1 = assay: Cytotoxicity against human IGROV1 cells assessed as cell growth at 10 uM after 48 hrs by SRB assay; type: functional; conditions: IGROV-1, 48 h, read-out: Activity
A498 = assay: Cytotoxicity against human A498 cells assessed as cell growth at 10 uM after 48 hrs by SRB assay; type: functional; conditions: A498, 48 h, read-out: Activity
SK-MEL-2 = assay: Cytotoxicity against human SK-MEL-2 cells assessed as cell growth at 10 uM after 48 hrs by SRB assay; type: functional; conditions: SK-MEL-2, 48 h, read-out: Activity; method in brief: as §2
[7] = Cytotoxicity against human H1299 cells assessed as cell viability at 1 uM after 48 hrs by MTT assay; type: functional; conditions: NCI-H1299, 48 h, read-out: Activity; method in brief: as §3
SN12C = assay: Cytotoxicity against human SN12C cells assessed as cell growth at 10 uM after 48 hrs by SRB assay; type: functional; conditions: read-out: Activity; method in brief: as §2
SF-295 = assay: Cytotoxicity against human SF295 cells assessed as cell growth at 10 uM after 48 hrs by SRB assay; type: functional; conditions: SF-295, 48 h, read-out: Activity; method in brief: as §2
DU-145 = assay: Cytotoxicity against human DU145 cells assessed as cell growth at 10 uM after 48 hrs by SRB assay; type: functional; conditions: DU-145, 48 h, read-out: Activity
Method in brief: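 NCI 60-cell-line screen, first stage: compound at a single dose of […] (unit as printed) for 48 h. Cellular protein was measured by sulforhodamine B colorimetry. Growth was determined using a time-zero cell control and plates not exposed to drug.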

KM12 = assay: Cytotoxicity against human KM12 cells assessed as growth inhibition after 48 hrs by SRB assay; type: functional; conditions: for GI50 / TGI / CC50: KM12, 48 h; for CC50: read-out: LC50 (the source's name); method in brief: as §5
[8] = Cytotoxicity against human H1299 cells assessed as cell viability at 10 uM after 48 hrs by MTT assay; type: functional; conditions: NCI-H1299, 48 h, read-out: Activity; method in brief: as §3
HCT-116 = assay: Cytotoxicity against human HCT116 cells assessed as cell growth at 10 uM after 48 hrs by SRB assay; type: functional; conditions: HCT-116, 48 h, read-out: Activity
PC-3 = assay: Cytotoxicity against human PC3 cells assessed as cell growth at 10 uM after 48 hrs by SRB assay; type: functional; conditions: PC-3, 48 h, read-out: Activity; method in brief: as §2
NCI-H522 = assay: Cytotoxicity against human NCI-H522 cells assessed as cell growth at 10 uM after 48 hrs by SRB assay; type: functional; conditions: NCI-H522, 48 h, read-out: Activity; method in brief: as §2
[9] = Cytotoxicity against human UO31 cells assessed as cell growth at 10 uM after 48 hrs by SRB assay; type: functional; conditions: UO-31, 48 h, read-out: Activity; method in brief: as §4
HCT-15 = assay: Cytotoxicity against human HCT15 cells assessed as growth inhibition after 48 hrs by SRB assay; type: functional; conditions: for GI50 / LC50 (concentration killing 50% of cells) / TGI: HCT-15, 48 h; method in brief: as §5
MOLT-4 = assay: Cytotoxicity against human MOLT4 cells assessed as cell growth at 10 uM after 48 hrs by SRB assay; type: functional; conditions: MOLT-4, 48 h, read-out: Activity; method in brief: as §2
CCRF-CEM [10] = assay: Cytotoxicity against human CCRF-CEM cells assessed as cell growth at 10 uM after 48 hrs by SRB assay; type: functional; conditions: read-out: Activity
SF-268 = assay: Cytotoxicity against human SF268 cells assessed as cell growth at 10 uM after 48 hrs by SRB assay; type: functional; conditions: SF-268, 48 h, read-out: Activity; method in brief: as §2
[11] = Cytotoxicity against human UACC257 cells assessed as cell growth at 10 uM after 48 hrs by SRB assay; type: functional; conditions: UACC-257, 48 h, read-out: Activity; method in brief: as §4
[12] = Cytotoxicity against human OVCAR5 cells assessed as cell growth at 10 uM after 48 hrs by SRB assay; type: functional; conditions: OVCAR-5, 48 h, read-out: Activity; method in brief: as §2

Telomerase reverse transcriptase (Homo sapiens), sequence (O14746 whole entry): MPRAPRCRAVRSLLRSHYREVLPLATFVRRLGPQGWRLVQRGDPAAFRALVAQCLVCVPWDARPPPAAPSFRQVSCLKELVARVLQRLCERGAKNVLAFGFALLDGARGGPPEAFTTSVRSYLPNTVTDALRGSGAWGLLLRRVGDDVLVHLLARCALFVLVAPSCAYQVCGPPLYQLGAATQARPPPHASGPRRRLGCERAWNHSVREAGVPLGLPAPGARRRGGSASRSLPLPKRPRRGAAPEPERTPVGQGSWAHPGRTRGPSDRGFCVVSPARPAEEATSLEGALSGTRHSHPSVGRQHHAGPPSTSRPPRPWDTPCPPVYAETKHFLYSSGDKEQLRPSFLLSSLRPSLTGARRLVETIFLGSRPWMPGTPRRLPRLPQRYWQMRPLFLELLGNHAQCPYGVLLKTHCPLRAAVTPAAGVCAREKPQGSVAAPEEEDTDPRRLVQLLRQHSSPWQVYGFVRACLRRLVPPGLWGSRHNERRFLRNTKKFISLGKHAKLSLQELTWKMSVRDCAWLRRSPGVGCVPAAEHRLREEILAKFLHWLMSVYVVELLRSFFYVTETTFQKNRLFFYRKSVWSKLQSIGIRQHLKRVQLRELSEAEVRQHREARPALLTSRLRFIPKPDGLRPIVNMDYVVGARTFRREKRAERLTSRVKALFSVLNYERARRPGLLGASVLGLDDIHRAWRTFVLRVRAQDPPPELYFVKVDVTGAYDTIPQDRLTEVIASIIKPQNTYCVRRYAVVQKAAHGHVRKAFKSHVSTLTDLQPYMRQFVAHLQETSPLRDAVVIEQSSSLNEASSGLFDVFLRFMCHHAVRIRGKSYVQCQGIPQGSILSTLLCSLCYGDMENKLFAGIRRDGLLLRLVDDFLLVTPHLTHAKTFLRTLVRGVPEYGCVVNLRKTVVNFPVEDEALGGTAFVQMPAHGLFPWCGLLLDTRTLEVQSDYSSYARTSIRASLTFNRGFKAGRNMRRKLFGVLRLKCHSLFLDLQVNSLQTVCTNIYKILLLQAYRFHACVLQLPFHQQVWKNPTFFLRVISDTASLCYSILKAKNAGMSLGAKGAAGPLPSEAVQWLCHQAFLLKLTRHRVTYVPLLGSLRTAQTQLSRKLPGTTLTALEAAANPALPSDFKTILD

Row | Structure (SMILES) | Activity [1] | growth at 10 µM (OVCAR-8) | growth at 10 µM [2] | viability at 100 µM [3] | growth at 10 µM (TK-10) | growth at 10 µM (NCI-H23) | growth at 10 µM [4] | growth at 10 µM (UACC-62) | Activity [6] | growth at 10 µM (IGROV-1) | growth at 10 µM (A498) | growth at 10 µM (SK-MEL-2) | viability at 1 µM [7] | growth at 10 µM (SN12C) | growth at 10 µM (SF-295) | growth at 10 µM (DU-145) | viability at 10 µM [8] | growth at 10 µM (HCT-116) | growth at 10 µM (PC-3) | growth at 10 µM (NCI-H522) | also measured
1 | CCCSc1nc2ccc3c(c2[nH]1)C(=O)c1ccccc1C3=O | 103% | 44.7% | 42.2% | 12% | 35.5% | 69.8% | 50.2% | 51.1% | 33% | 53.7% | 57.3% | 79.3% | 91% | 80.4% | 37.2% | 69.3% | 78% | 47.7% | 66.8% | 72.4% | GI50 (CCRF-CEM [5]): > 100 µM; LC50 (CCRF-CEM [5]): > 100 µM; TGI (CCRF-CEM [5]): > 100 µM; growth inhibition (GI) (CCRF-CEM [5]): Dose-dependent effect; growth inhibition (GI) (KM12): Dose-dependent effect; GI50 (KM12): > 100 µM; TGI (KM12): > 100 µM; CC50 (KM12): > 100 µM; growth at 10 µM [9]: 24.5%; growth inhibition (GI) (HCT-15): Dose-dependent effect; GI50 (HCT-15): > 100 µM; LC50 (concentration killing 50% of cells) (HCT-15): > 100 µM; TGI (HCT-15): > 100 µM; growth at 10 µM (MOLT-4): 68.1%; growth at 10 µM (CCRF-CEM [10]): 70.8%; growth at 10 µM (SF-268): 47.8%; growth at 10 µM [11]: 86.3%; growth at 10 µM [12]: 99.7%
2 | O=C1c2ccccc2C(=O)c2c1ccc1nc3n(c21)CCS3 | 107% | 75.4% | 89.3% | 99% | 58.8% | 84.3% | 84.1% | 73.1% | 48% | 62.3% | 73.7% | 99.9% | 115% | 74.9% | 78.6% | 68.8% | 128% | 68.4% | 93.9% | 80.6% | growth at 10 µM [9]: 45.8%; growth at 10 µM (MOLT-4): 58.4%; growth at 10 µM (CCRF-CEM [10]): 66.8%; growth at 10 µM (SF-268): 56.1%; growth at 10 µM [11]: 80.6%; growth at 10 µM [12]: 105%
3 | O=C1c2ccccc2C(=O)c2c1ccc1[nH]c(=S)[nH]c21 | 97% | 140% | 91.6% | 54% | 112% | 113% | 110% | 84.2% | 31% | 138% | 94.3% | 134% | 101% | 88% | 118% | 99.3% | 99% | 96.3% | 78.8% | 96.1% | growth at 10 µM [9]: 97.8%; growth at 10 µM (MOLT-4): 109%; growth at 10 µM (CCRF-CEM [10]): 61.9%; growth at 10 µM (SF-268): 90.3%; growth at 10 µM [11]: 105%; growth at 10 µM [12]: 129%
4 | O=C1c2ccccc2C(=O)c2c1ccc1nc(SCCN3CCCC3)[nH]c21 | 102% | 49.4% | 57.2% | 21% | 36.9% | 66.9% | 53.7% | 81% | 36% | 23.2% | 71.4% | 107% | 90% | 52.9% | 76.9% | 17.9% | 89% | 38.8% | 6.9% | 81.5% | GI50 (CCRF-CEM [5]): 3.34 µM; LC50 (CCRF-CEM [5]): 62.8 µM; TGI (CCRF-CEM [5]): 15.6 µM; growth inhibition (GI) (CCRF-CEM [5]): Dose-dependent effect; growth inhibition (GI) (KM12): Dose-dependent effect; GI50 (KM12): 2.32 µM; TGI (KM12): 6.16 µM; CC50 (KM12): 24.4 µM; growth at 10 µM [9]: 21.2%; growth inhibition (GI) (HCT-15): Dose-dependent effect; GI50 (HCT-15): 1.62 µM; LC50 (concentration killing 50% of cells) (HCT-15): 34.7 µM; TGI (HCT-15): 10.3 µM; growth at 10 µM (MOLT-4): 30.9%; growth at 10 µM (CCRF-CEM [10]): -15.4%; growth at 10 µM (SF-268): 42%; growth at 10 µM [11]: 92.8%; growth at 10 µM [12]: 87.5%
